Converted amounts (≈) assume the structure as drawn.
Key:
[1] = Plasma concentration in mouse infected with Plasmodium berghei ANKA at 50 mg/kg/day, po after 1 hr by HPLC analysis; type: ADME, organism-based; design: route oral
How it was run: (§1)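 P. berghei-infected mice dosed orally at 50 mg/kg daily for 4 days; blood sampled 1, 4 and 24 h after the first dose and analysed by HPLC for drug levels.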

Plasmodium falciparum [2] = assay: Antiplasmodial activity against Plasmodium falciparum NF54 by [3H]hypoxanthine incorporation assay; type: functional, organism-based
How it was run: (§2)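 Modified [3H]-hypoxanthine incorporation assay on P. falciparum asexual cultures, chloroquine and artesunate as references in every run. IC50 values are means of ≥2 independent experiments; individual values mostly within 2-fold (maximum 3-fold).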

[3] = (§3) Apparent half life in Sprague-Dawley rat at 3.6 mg/kg, po; type: ADME, organism-based; design: dose 3.6 mg/kg, route oral; conditions: Sprague-Dawley, in vivo, read-out: t1/2(app) (converted)
How it was run: (§4)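 Adult male Sprague-Dawley rats fasted overnight; dose 3.6 mg/kg prepared fresh, dissolved in water/0.01 M HCl/propylene glycol/ethanol/Tween 80 (1:2:1:0.1:0.1), given orally (1 mL) or intravenously (350 µL). Food returned 5 h post-dose. Heparinized blood taken at set time points, plasma held at -80°C, analysed by LC/MS/MS; parameters by non-compartmental analysis.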

[4] = Plasma concentration in mouse infected with Plasmodium berghei ANKA at 50 mg/kg/day, po after 4 hrs by HPLC analysis; type: ADME, organism-based; design: route oral; how it was run: as §1
[5] = Selectivity index, ratio of IC50 for CHO cells to IC50 for Plasmodium falciparum; type: toxicity, cell-based; conditions: hamster, read-out: Ratio IC50
Plasmodium berghei [6] = assay: Antimalarial activity against Plasmodium berghei ANKA infected in mouse assessed as reduction in parasitemia at 3 mg/kg/day, po qd administered for 4 days relative to control; type: functional; design: Activity: scale not given: the % may be the effect or the level left
How it was run: (§5)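 Mice (n = 3) infected with GFP-transfected P. berghei ANKA; compound in HPMC suspension vehicle given orally once daily at 4, 24, 48 and 72 h after infection. Blood collected day 4 (96 h post-infection); parasitemia by flow cytometry (detection limit 0.1%). Activity = difference in mean % parasitemia between control and treated groups, as % of control.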

[7] = (§6) Tmax in Sprague-Dawley rat at 3.6 mg/kg, po; type: ADME, organism-based; design: dose 3.6 mg/kg, route oral; conditions: Sprague-Dawley, in vivo; how it was run: as §4
[8] = Volume of distribution at steady state in Sprague-Dawley rat at 3.6 mg/kg, iv; type: ADME, organism-based; design: dose 3.6 mg/kg, route intravenous; conditions: in vivo, read-out: Vdss; how it was run: as §4
Plasmodium berghei [9] = assay: Antimalarial activity against Plasmodium berghei ANKA infected in mouse assessed as reduction in parasitemia at 10 mg/kg/day, po qd administered for 4 days relative to control; type: functional; design: Activity: scale not given: the % may be the effect or the level left; how it was run: as §5
[10] = tested on: CHO cells (Cricetulus griseus); assay: Selectivity index, ratio of IC50 for Chinese hamster CHO cells to IC50 for Plasmodium falciparum
[11] = tested on: CHO cells (Cricetulus griseus); assay: Cytotoxicity against Chinese hamster CHO cells
Rattus norvegicus [12] = assay: AUC (0 to infinity) in Sprague-Dawley rat at 3.6 mg/kg, iv; type: ADME, organism-based, Plasma; design: time infinity, dose 3.6 mg/kg, route intravenous; conditions: in vivo; how it was run: as §4
[13] = Aqueous solubility of the compound at pH 2; type: physicochemical; conditions: buffer
[14] = Apparent half life in Sprague-Dawley rat at 3.6 mg/kg, iv; type: ADME, organism-based; design: dose 3.6 mg/kg, route intravenous; conditions: in vivo; how it was run: as §4
[15] = Aqueous solubility of the compound at pH 6.5; type: physicochemical; conditions: buffer
Plasmodium berghei [16] = assay: Antimalarial activity against Plasmodium berghei ANKA infected in mouse assessed as reduction in parasitemia at 50 mg/kg/day, po qd administered for 4 days relative to control; type: functional; design: Activity: scale not given: the % may be the effect or the level left; how it was run: as §5
CHO = assay: Cytotoxicity against CHO cells; type: cell-based, Cricetulus griseus; conditions: chinese hamster
Rattus norvegicus [17] = assay: AUC (0 to infinity) in Sprague-Dawley rat at 3.6 mg/kg, po; type: ADME, organism-based, Plasma; design: time infinity, dose 3.6 mg/kg, route oral; conditions: in vivo; how it was run: as §4
Rattus norvegicus [18] = assay: (§7) Oral bioavailability in Sprague-Dawley rat at 3.6 mg/kg; type: ADME, organism-based; conditions: in vivo; how it was run: as §4
[19] = (§8) Cmax in Sprague-Dawley rat at 3.6 mg/kg, po; type: ADME, organism-based; design: dose 3.6 mg/kg, route oral; conditions: Sprague-Dawley, in vivo; how it was run: as §4
Rattus norvegicus [20] = assay: as §3; type: ADME, organism-based; design: dose 3.6 mg/kg, route oral; conditions: in vivo; how it was run: as §4
Rattus norvegicus [21] = assay: as §6; type: ADME, organism-based; design: dose 3.6 mg/kg, route oral; conditions: in vivo; how it was run: as §4
Plasmodium falciparum [22] = assay: Antiplasmodial activity against Plasmodium falciparum K1 by [3H]hypoxanthine incorporation assay; type: functional, organism-based; how it was run: as §2
[23] = as §7; type: ADME, organism-based; conditions: Sprague-Dawley, in vivo; how it was run: as §4
Rattus norvegicus [24] = assay: as §8; type: ADME, organism-based; design: dose 3.6 mg/kg, route oral; conditions: in vivo; how it was run: as §4

C[S+]([O-])c1ccc(-c2cnc3ccc(-c4cccc(S(=O)(=O)C5CC5)c4)nn23)cc1 (centres undefined)
concentration at 1 h [1]: 0.08 µM
IC50 (Plasmodium falciparum [2]): 1.1 nM
half-life [3]: 4.8 h
concentration at 4 h [4]: 0.02 µM
selectivity ratio [5]: > 1000
Activity (Plasmodium berghei [6]): 98%
MSD (Plasmodium berghei [6]): 7 days
Tmax [7]: 8 h
Vd [8]: 0.73 L/kg
Activity (Plasmodium berghei [9]): 99.6%
MSD (Plasmodium berghei [9]): 8 days
selectivity ratio [10]: > 1000
Activity [11]: Non-toxic
AUC (Rattus norvegicus [12]): 3.3 µM·h
solubility [13]: 61 µM (≈ 26.7 µg/mL)
half-life [14]: 0.55 h
solubility [15]: < 5 µM
Activity (Plasmodium berghei [16]): 99.8%
MSD (Plasmodium berghei [16]): >30 days
Activity (CHO): Non-toxic
AUC (Rattus norvegicus [17]): 0.36 µM·h
bioavailability (Rattus norvegicus [18]): 11%
Cmax [19]: 0.04 µM

CS(=O)(=O)c1ccc(-c2cnc3ccc(-c4cccc(S(=O)(=O)C5CC5)c4)nn23)cc1
IC50 (Plasmodium falciparum [2]): 0.88 nM
t1/2(app) (Rattus norvegicus [20]): 4.8 h
Tmax (Rattus norvegicus [21]): 12 h
Vd [8]: 2.3 L/kg
AUC (Rattus norvegicus [12]): 121 µM·h
solubility [13]: 19 µM (≈ 8.62 µg/mL)
IC50 (Plasmodium falciparum [22]): 0.53 nM
solubility [15]: < 5 µM
AUC (Rattus norvegicus [17]): 27 µM·h
bioavailability [23]: 24%
Cmax (Rattus norvegicus [24]): 1.5 µM

From ChEMBL document CHEMBL3352608, “Medicinal chemistry optimization of antiplasmodial imidazopyridazine hits from high throughput screening of a softfocus kinase library: part 2” (J Med Chem, 2014)
